Data as given in ChEMBL document CHEMBL1145189, “Synthesis and evaluation of S-acyl-2-thioethyl esters of modified nucleoside 5'-monophosphates as inhibitors of hepatitis C virus RNA replication” (J Med Chem, 2005).
“And” between values parts separate entries of the source, which are not always exact repeats. Equal entries are not always repeated.

How the values were obtained:
[1] = Effective concentration against hepatitis C virus RNA replication in a subgenomic bicistronic replicon in HBI10A cells; assay type: functional, cell-based; details: Homo sapiens
How it was run: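 Stable Huh-7-derived HBI10A hepatoma line carrying a subgenomic bicistronic HCV replicon. Compound incubated with cells for 24 h. Relative replicon RNA then quantified by in situ ribonuclease protection assay.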

[2] = Average intracellular Metabolism was measured in human HBI10A cells after 23 hr of incubation; assay type: functional
How it was run: (§1)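 Radiolabeled 5-[³H] compound at 2 µM incubated with Huh-7 (passage 27) or HBI10A (passage 15) cells for 3 or 23 h. Cells extracted and analysed by ion pair reverse-phase HPLC. Triphosphate reported as pmol/million cells, with major metabolic byproducts noted. Averages of at least three separate experiments.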

Huh-7 [3] = assay: Average intracellular Metabolism was measured in human Huh-7 cells after 3 h of incubation; assay type: functional; how it was run: as §1
[4] = Average intracellular Metabolism was measured in human HBI10A cells after 3 h of incubation; assay type: functional; how it was run: as §1
Huh-7 [5] = assay: Average intracellular Metabolism was measured in human Huh-7 cells after 23 hr of incubation; assay type: functional; how it was run: as §1
CHO [6] = assay: Effect of compound (550 uM) on growth of CHO cells measured as population doublings from the beginning of the experiment as percent of controls after 20 hr of treatment (harvested at 20h of treatment); assay type: functional, Cricetulus griseus
How it was run: (§2)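 Exponentially growing CHO (clone WBL) monolayers treated for 20 h without S-9. DMSO stock diluted 100-fold into medium, giving 1% v/v DMSO as vehicle control. Cultures harvested at 20, 30 or 42 h after dosing. Growth expressed as population doublings from start of experiment as a percentage of controls.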

CHO [7] = assay: Effect of compound (550 uM) on growth of CHO cells measured as population doublings from the beginning of the experiment as percent of controls after 20 hr of treatment (harvested at 30h of treatment); assay type: functional, Cricetulus griseus; how it was run: as §2
CHO [8] = assay: Effect of compound (550 uM) on growth of CHO cells measured as population doublings from the beginning of the experiment as percent of controls after 20 hr of treatment (harvested at 42h of treatment); assay type: functional, Cricetulus griseus; how it was run: as §2
CHO [9] = assay: Effect of compound (700 uM) on growth of CHO cells measured as population doublings from the beginning of the experiment as percent of controls after 20 hr of treatment (harvested at 20h of treatment); assay type: functional, Cricetulus griseus; how it was run: as §2
CHO [10] = assay: Effect of compound (700 uM) on growth of CHO cells measured as population doublings from the beginning of the experiment as percent of controls after 20 h of treatment (harvested at 30h of treatment); assay type: functional, Cricetulus griseus; how it was run: as §2
CHO [11] = assay: Effect of compound (700 uM) on growth of CHO cells measured as population doublings from the beginning of the experiment as percent of controls after 20 hr of treatment (harvested at 42h of treatment); assay type: functional, Cricetulus griseus; how it was run: as §2
CHO [12] = assay: Effect of compound (800 uM) on growth of CHO cells measured as population doublings from the beginning of the experiment as percent of controls after 20 hr of treatment (harvested at 20h of treatment); assay type: functional, Cricetulus griseus; how it was run: as §2
CHO [13] = assay: Effect of compound (800 uM) on growth of CHO cells measured as population doublings from the beginning of the experiment as percent of controls after 20 hr of treatment (harvested at 30h of treatment); assay type: functional, Cricetulus griseus; how it was run: as §2
CHO [14] = assay: Effect of compound (800 uM) on growth of CHO cells measured as population doublings from the beginning of the experiment as percent of controls after 20 hr of treatment (harvested at 42h of treatment); assay type: functional, Cricetulus griseus; how it was run: as §2
[15] = Cytotoxic concentration of compound in human HBI10A cells infected with hepatitis C virus in MTS assay; assay type: functional
How it was run: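 MTS cytotoxicity run on samples parallel to the replicon assay, at the same time (24 h compound exposure). Cells plated at 2.0 × 10⁴/well and compound added next day at 2× in medium. Incubation at 37 °C, 5% CO₂. MTS reagent added for 1 h, then absorbance read at 490 nm.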

CHO [16] = assay: Effect of compound (600 uM) on growth of CHO cells measured as population doublings from the beginning of the experiment as percent of controls after 20 hr of treatment (harvested at 20h of treatment); assay type: functional, Cricetulus griseus; how it was run: as §2
CHO [17] = assay: Effect of compound (600 uM) on growth of CHO cells measured as population doublings from the beginning of the experiment as percent of controls after 20 hr of treatment (harvested at 30h of treatment); assay type: functional, Cricetulus griseus; how it was run: as §2
CHO [18] = assay: Effect of compound (600 uM) on growth of CHO cells measured as population doublings from the beginning of the experiment as percent of controls after 20 hr of treatment (harvested at 42h of treatment); assay type: functional, Cricetulus griseus; how it was run: as §2
CHO [19] = assay: Effect of compound (650 uM) on growth of CHO cells measured as population doublings from the beginning of the experiment as percent of controls after 20 hr of treatment (harvested at 20h of treatment); assay type: functional, Cricetulus griseus; how it was run: as §2
CHO [20] = assay: Effect of compound (650 uM) on growth of CHO cells measured as population doublings from the beginning of the experiment as percent of controls after 20 hr of treatment (harvested at 30h of treatment); assay type: functional, Cricetulus griseus; how it was run: as §2
CHO [21] = assay: Effect of compound (650 uM) on growth of CHO cells measured as population doublings from the beginning of the experiment as percent of controls after 20 hr of treatment (harvested at 42h of treatment); assay type: functional, Cricetulus griseus; how it was run: as §2
CHO [22] = assay: Percent of CHO cells with chromosomal aberrations were determined at 550 uM compound after 20 hr of treatment (harvested at 20h of treatment); assay type: functional, Cricetulus griseus
How it was run: (§3)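 CHO (clone WBL) monolayers treated for 20 h without S-9, with DMSO stock diluted 100-fold into medium. Harvest at 20, 30 or 42 h after dosing; colcemid added 1–2 h before harvest for metaphase arrest. Cells fixed, and 200 cells scored per point for % aberrant cells. Points not scored where toxicity prevented it. Comparison against concurrent controls.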

CHO [23] = assay: Percent of CHO cells with chromosomal aberrations were determined at 550 uM compound after 20 hr of treatment (harvested at 30h of treatment); assay type: functional, Cricetulus griseus; how it was run: as §3
CHO [24] = assay: Percent of CHO cells with chromosomal aberrations were determined at 600 uM compound after 20 hr of treatment (harvested at 20h of treatment); assay type: functional, Cricetulus griseus; how it was run: as §3
CHO [25] = assay: Percent of CHO cells with chromosomal aberrations were determined at 600 uM compound after 20 hr of treatment (harvested at 30h of treatment); assay type: functional, Cricetulus griseus; how it was run: as §3
CHO [26] = assay: Percent of CHO cells with chromosomal aberrations were determined at 600 uM compound after 20 hr of treatment (harvested at 42h of treatment); assay type: functional, Cricetulus griseus; how it was run: as §3
CHO [27] = assay: Percent of CHO cells with chromosomal aberrations were determined at 650 uM compound after 20 hr of treatment (harvested at 30h of treatment); assay type: functional, Cricetulus griseus; how it was run: as §3
CHO [28] = assay: Percent of CHO cells with chromosomal aberrations were determined at 700 uM compound after 20 hr of treatment (harvested at 42h of treatment); assay type: functional, Cricetulus griseus; how it was run: as §3
CHO [29] = assay: Percent of CHO cells with chromosomal aberrations were determined at 650 uM compound after 20 hr of treatment (harvested at 20h of treatment); Not scored because of toxicity; assay type: functional, cell-based; details: Cricetulus griseus; how it was run: as §3
CHO [30] = assay: Percent of CHO cells with chromosomal aberrations were determined at 700 uM compound after 20 hr of treatment (harvested at 20h of treatment); Not scored because of toxicity; assay type: functional, cell-based; details: Cricetulus griseus; how it was run: as §3
CHO [31] = assay: Percent of CHO cells with chromosomal aberrations were determined at 700 uM compound after 20 h of treatment (harvested at 30h of treatment); Not scored because of toxicity; assay type: functional, cell-based; details: Cricetulus griseus; how it was run: as §3
CHO [32] = assay: Percent of CHO cells with chromosomal aberrations were determined at 800 uM compound after 20 hr of treatment (harvested at 20h of treatment); Not scored because of toxicity; assay type: functional, cell-based; details: Cricetulus griseus; how it was run: as §3
CHO [33] = assay: Percent of CHO cells with chromosomal aberrations were determined at 800 uM compound after 20 hr of treatment (harvested at 30h of treatment); Not scored because of toxicity; assay type: functional, cell-based; details: Cricetulus griseus; how it was run: as §3
CHO [34] = assay: Percent of CHO cells with chromosomal aberrations were determined at 800 uM compound after 20 hr of treatment (harvested at 42h of treatment); Not scored because of toxicity; assay type: functional, cell-based; details: Cricetulus griseus; how it was run: as §3
CHO [35] = assay: Effect of compound (10000 uM) on growth of CHO cells measured as population doublings from the beginning of the experiment as percent of controls after 20 hr of treatment (harvested at 20h of treatment); assay type: functional, Cricetulus griseus; how it was run: as §2
CHO [36] = assay: Effect of compound (10000 uM) on growth of CHO cells measured as population doublings from the beginning of the experiment as percent of controls after 20 hr of treatment (harvested at 30h of treatment); assay type: functional, Cricetulus griseus; how it was run: as §2
CHO [37] = assay: Effect of compound (10000 uM) on growth of CHO cells measured as population doublings from the beginning of the experiment as percent of controls after 20 hr of treatment (harvested at 42h of treatment); assay type: functional, Cricetulus griseus; how it was run: as §2
CHO [38] = assay: Percent of CHO cells with chromosomal aberrations were determined at 10000 uM compound after 20 hr of treatment (harvested at 20h of treatment); assay type: functional, Cricetulus griseus; how it was run: as §3
CHO [39] = assay: Percent of CHO cells with chromosomal aberrations were determined at 10000 uM compound after 20 hr of treatment (harvested at 30h of treatment); assay type: functional, Cricetulus griseus; how it was run: as §3
CHO [40] = assay: Percent of CHO cells with chromosomal aberrations were determined at 10000 uM compound after 20 hr of treatment (harvested at 42h of treatment); assay type: functional, Cricetulus griseus; how it was run: as §3
[41] = Inhibitory concentration against hepatitis C virus NS5B-mediated RNA synthesis in HBI10A cells; assay type: functional, cell-based; details: Homo sapiens

Compound: CO[C@@H]1[C@H](O)[C@@H](COP(=O)(OCCSC(=O)C(C)(C)C)OCCSC(=O)C(C)(C)C)O[C@H]1n1ccc(N)nc1=O
- EC50 [1]: 3 µM
- Activity [2]: 5.8 pmol/million cells
- Activity (Huh-7 [3]): 7.02 pmol/million cells
- Activity [4]: 15.9 pmol/million cells
- Activity (Huh-7 [5]): 1.88 pmol/million cells
- Growth (CHO [6]): 59%
- Growth (CHO [7]): 82%
- Growth (CHO [8]): 95%
- Growth (CHO [9]): 21%
- Growth (CHO [10]): 6%
- Growth (CHO [11]): 47%
- Growth (CHO [12]): 6%
- Growth (CHO [13]): 0%
- Growth (CHO [14]): 0%
- CC50 [15]: > 100 µM
- Growth (CHO [16]): 51%
- Growth (CHO [17]): 57%
- Growth (CHO [18]): 88%
- Growth (CHO [19]): 27%
- Growth (CHO [20]): 46%
- Growth (CHO [21]): 90%
- Aberrant cells (CHO [22]): 0%
- Aberrant cells (CHO [23]): 3.5%
- Aberrant cells (CHO [24]): 2%
- Aberrant cells (CHO [25]): 1.5%
- Aberrant cells (CHO [26]): 1.5%
- Aberrant cells (CHO [27]): 4.5% and 3%
- Aberrant cells (CHO [28]): 3.5%
- Aberrant cells (CHO [29]): Not scored
- Aberrant cells (CHO [30]): Not scored
- Aberrant cells (CHO [31]): Not scored
- Aberrant cells (CHO [32]): Not scored
- Aberrant cells (CHO [33]): Not scored
- Aberrant cells (CHO [34]): Not scored

Compound: CC(C)(C)C(=O)SCCOP(=O)(OCCSC(=O)C(C)(C)C)OC[C@@H]1C[C@@H](O)[C@H](n2ccc(N)nc2=O)O1
- EC50 [1]: 1.4 µM
- CC50 [15]: > 100 µM

Compound: Nc1ccn([C@H]2CC[C@@H](CO)O2)c(=O)n1 [ZALCITABINE]
- Growth (CHO [35]): 65%
- Growth (CHO [36]): 101%
- Growth (CHO [37]): 105%
- Aberrant cells (CHO [38]): 9.5%
- Aberrant cells (CHO [39]): 8%
- Aberrant cells (CHO [40]): 3%

Compound: Nc1nc(O)c2ccn([C@@H]3O[C@H](CO)C[C@H]3O)c2n1
- IC50 [41]: 0.08 µM
- EC50 [1]: > 50 µM

Compound: CO[C@@H]1[C@H](O)[C@@H](COP(=O)(OCCSC(=O)C(C)(C)C)OCCSC(=O)C(C)(C)C)O[C@H]1n1ccc2c(O)nc(N)nc21
- EC50 [1]: > 50 µM
- CC50 [15]: > 100 µM

Compound: CO[C@@H]1[C@H](O)[C@@H](CO)O[C@H]1n1ccc(N)nc1=O
- IC50 [41]: 3.8 µM
- EC50 [1]: 21 µM
- Activity [2]: 0.18 pmol/million cells
- Activity (Huh-7 [3]): 0.17 pmol/million cells
- Activity [4]: 0.05 pmol/million cells
- Activity (Huh-7 [5]): 0.61 pmol/million cells
- CC50 [15]: > 100 µM
